The source of these data is ChEMBL document CHEMBL1828618, “Synthesis and biological activity of novel tiliroside derivants” (Eur J Med Chem, 2011).

The structures appear in SMILES notation.

In assay [1] the test system is HepG2. Description: Increase in glucose consumption in insulin-resistant human HepG2 cells after 24 hrs. The format is functional, cell-based. Conditions: HepG2, 24 h. An outline of the steps: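 HepG2 grown in high-glucose DMEM with 10% FBS, then plated 24 h. Made insulin-resistant with 10^-7 M insulin for 36 h in serum-free, phenol red-free high-glucose DMEM. Washed, then exposed to test agents at several concentrations for 24 h. Medium glucose measured by kit. Consumption gain expressed as % over the insulin-resistant model group. EC50 derived.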

The nature of assay [2]: Inhibition of dephosphorylated glycogen phosphorylase.
In assay [3] the test system is HepG2. Put plainly: Induction of ACC phosphorylation in human HepG2 cells after 2 hrs by Western blot analysis. The format is cell-based. An outline of the steps:
(§1)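 HepG2 in 12-well plates exposed to increasing doses for 2 h. Lysed on ice in RIPA buffer (pH 7.2) with phosphatase and protease inhibitors. Run on 7.5% SDS-PAGE and blotted to PVDF. Blocked 1 h in 5% BSA, primary antibodies overnight at 4 °C, secondary 1 h at room temperature. Chemiluminescent detection. Means ± SE of 3 independent experiments.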

Assay [4] addresses AMP-activated protein kinase, AMPK (Homo sapiens) (UniProt P54646+O43741+P54619+Q9UGJ0+Q9Y478+Q13131+Q9UGI9). Put plainly: Induction of AMPK phosphorylation in human HepG2 cells after 2 hrs by Western blot analysis. The format is cell-based. An outline of the steps: as §1
(Immunoblotting shows a protein as a band on a membrane.)

Usually EC50 stands for the concentration giving half of the maximal effect. High values mean a less potent agent, low ones a more potent agent. Take `COc1ccc(/C=C/C(=O)COc2c(-c3ccc(O)cc3)oc3cc(O)cc(O)c3c2=O)cc1Br`: the EC50 in the assay with HepG2 [1] is greater than 20000 nM.

For the compound `COc1ccc(/C=C/C(=O)COc2c(-c3ccc(O)cc3)oc3cc(O)cc(O)c3c2=O)cc1`, the 50% effective concentration (EC50) in the assay with HepG2 [1] worked out at 149 nM.

Usually IC50 stands for the concentration needed to halve the response being measured. `O=c1cc(-c2ccc(O)c(O)c2)oc2c(O)c(O)cc(O)c12` [HYPOLAETIN] had an IC50 in assay [2] of 15700 nM.

In the assay with HepG2 [1], `O=C(/C=C/c1ccccc1)COc1c(-c2ccc(O)cc2)oc2cc(O)cc(O)c2c1=O` yielded an EC50 of 473 nM.

As for `Cc1ccc(/C=C/C(=O)COc2c(-c3ccc(O)cc3)oc3cc(O)cc(O)c3c2=O)cc1`, a half-maximal response in the assay on HepG2 [1] (EC50) required 10 nM.

Take `O=C(/C=C/c1ccc(Br)cc1)COc1c(-c2ccc(O)cc2)oc2cc(O)cc(O)c2c1=O`: in the assay with HepG2 [1], the EC50 was 393 nM.

For `O=C(/C=C/c1ccc(C(F)(F)F)cc1)COc1c(-c2ccc(O)cc2)oc2cc(O)cc(O)c2c1=O`, the EC50 in the assay with HepG2 [1] is greater than 20000 nM.

In the case of `O=C(/C=C/c1ccc(F)cc1)COc1c(-c2ccc(O)cc2)oc2cc(O)cc(O)c2c1=O`, the response in the assay on HepG2 [1] was half-maximal at 669 nM (EC50).

Turning to `O=C(/C=C/c1ccc(O)cc1)COc1c(-c2ccc(O)cc2)oc2cc(O)cc(O)c2c1=O`, a half-maximal effect in the assay with HepG2 [1] (EC50) was put at 368 nM.

For `O=C(/C=C/c1ccc(O)c(Cl)c1)COc1c(-c2ccc(O)cc2)oc2cc(O)cc(O)c2c1=O`, a half-maximal effect with HepG2 [1] (EC50) was put at 3560 nM.

`O=C(/C=C/c1ccc(O)cc1)OC[C@H]1O[C@@H](Oc2c(-c3ccc(O)cc3)oc3cc(O)cc(O)c3c2=O)[C@H](O)[C@@H](O)[C@@H]1O` [TILIROSIDE] came in with an EC50 in the assay on HepG2 [1] of 155 nM.

On to `O=C(/C=C/c1ccc(OCc2ccccc2)cc1)COc1c(-c2ccc(O)cc2)oc2cc(O)cc(O)c2c1=O`, for which, in the assay on HepG2 [1], the response was half-maximal at 658 nM (EC50). This EC50 lies about 4.2-fold higher than the previous one.

On to `COc1cc(/C=C/C(=O)COc2c(-c3ccc(O)cc3)oc3cc(O)cc(O)c3c2=O)ccc1OCc1ccccc1`, for which, in the assay on HepG2 [1], the EC50 was greater than 20000 nM.

As for `COc1ccc(/C=C/C(=O)COc2c(-c3ccc(O)cc3)oc3cc(O)cc(O)c3c2=O)cc1O`, in the assay on HepG2 [1], the EC50 is 5070 nM. This counts as single-digit micromolar.

In the assay with HepG2 [1], `CCCCCCOc1ccc(/C=C/C(=O)COc2c(-c3ccc(O)cc3)oc3cc(O)cc(O)c3c2=O)cc1` gave an EC50 greater than 20000 nM.

`O=c1c(O)c(-c2ccc(O)c(O)c2)oc2cc(O)c(O)c(O)c12` [QUERCETAGETIN] returned an IC50 in assay [2] of 9700 nM.

`O=C(/C=C/c1ccc(Cl)c(Cl)c1)COc1c(-c2ccc(O)cc2)oc2cc(O)cc(O)c2c1=O` displayed an EC50 with HepG2 [1] of 2590 nM.

`CCOc1ccc(/C=C/C(=O)COc2c(-c3ccc(O)cc3)oc3cc(O)cc(O)c3c2=O)cc1` had an EC50 in the assay with HepG2 [1] of 42 nM.

Compound `COc1cc(/C=C/C(=O)COc2c(-c3ccc(O)cc3)oc3cc(O)cc(O)c3c2=O)ccc1O` returned an EC50 in the assay with HepG2 [1] of 6190 nM.

Turning to `N#Cc1ccc(/C=C/C(=O)COc2c(-c3ccc(O)cc3)oc3cc(O)cc(O)c3c2=O)cc1`, the Activity result (in the assay on HepG2 [3]; in assay [4]) was “Dose-dependent effect” throughout. The EC50 with HepG2 [1] stood at 3 nM.

Compound `O=c1cc(-c2ccc(O)c(O)c2)oc2cc(O)c(O)c(O)c12` [6-HYDROXYLUTEOLIN] came in with an IC50 in assay [2] of 11600 nM.

In the assay with HepG2 [1], `CSc1ccc(/C=C/C(=O)COc2c(-c3ccc(O)cc3)oc3cc(O)cc(O)c3c2=O)cc1` registered an EC50 greater than 20000 nM.

For `O=C(/C=C/c1ccc(Cl)cc1)COc1c(-c2ccc(O)cc2)oc2cc(O)cc(O)c2c1=O`, the EC50 in the assay on HepG2 [1] amounted to 1080 nM.

Take `CC(C)c1ccc(/C=C/C(=O)COc2c(-c3ccc(O)cc3)oc3cc(O)cc(O)c3c2=O)cc1`: the EC50 in the assay on HepG2 [1] is 15 nM.

Turning to `CC(C)(C)c1ccc(/C=C/C(=O)COc2c(-c3ccc(O)cc3)oc3cc(O)cc(O)c3c2=O)cc1`, it took 13 nM to reach a half-maximal effect with HepG2 [1] (EC50). This EC50 and that of the compound before are within 1.5-fold of each other.

As to `CCCCCCCCOc1ccc(/C=C/C(=O)COc2c(-c3ccc(O)cc3)oc3cc(O)cc(O)c3c2=O)cc1`, the EC50 with HepG2 [1] is greater than 20000 nM.

On to `CCCCOc1ccc(/C=C/C(=O)COc2c(-c3ccc(O)cc3)oc3cc(O)cc(O)c3c2=O)cc1`, for which the concentration for a half-maximal effect (EC50) in the assay on HepG2 [1] was greater than 20000 nM.

For the compound `CN(C)C(=N)NC(=N)N` [METFORMIN], the midpoint of the response in the assay with HepG2 [1], the EC50, lay at 270 nM. This lies in the sub-micromolar range.
